Values after ≈ are worked out from the molar mass of the structure shown.
Tested on: Metaphire posthuma
Experiment: Anthelmintic activity against Pheretima posthuma assessed as time taken for parasite death at 0.1% w/v
Assay type: functional
Conditions: not given
Procedure, shortened: (§1)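 Earthworms (Pheretima posthuma, spelled Perituma posthuma in text) exposed to test compounds at 0.1, 0.2 and 0.5% w/v. Albendazole served as standard, with an untreated control. Paralysis was recorded as the time until worms became motionless, then time to death was recorded, in minutes. Each value is the mean of three determinations with S.D.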
In the case of CCOC(=O)c1cnn(-c2nc(-c3ccco3)c(C#N)c(=O)n2C)c1N, the Time is reported as 58.76 min.

Tested on: Staphylococcus aureus
Experiment: Antimicrobial activity against Staphylococcus aureus at 25 ug/ml by agar plate diffusion technique
Assay type: functional
Conditions: read-out: IZ
Procedure, shortened: (§2)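 Agar plate diffusion against E. coli, P. aeruginosa, S. aureus and B. subtilis, with compounds at 25, 50 and 100 µg/mL. Streptomycin as standard.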
Work on CCOC(=O)c1cnn(-c2nc(-c3ccco3)c(C#N)c(=O)n2C)c1N yielded a zone of inhibition at 25 µg/mL of 10.9 mm.

Tested on: Pseudomonas aeruginosa
Experiment: Antimicrobial activity against Pseudomonas aeruginosa at 100 ug/ml by agar plate diffusion technique
Assay type: functional
Conditions: read-out: IZ
Procedure, shortened: as §2
CCOC(=O)c1cnn(-c2nc(-c3ccco3)c(C#N)c(=O)n2C)c1N showed a zone of inhibition at 100 µg/mL of 19.9 mm.

Tested on: Escherichia coli
Experiment: Antimicrobial activity against Escherichia coli at 100 ug/ml by agar plate diffusion technique
Assay type: functional
Conditions: read-out: IZ
Procedure, shortened: as §2
Compound CCOC(=O)c1cnn(-c2nc(-c3ccco3)c(C#N)c(=O)n2C)c1N has a zone of inhibition at 100 µg/mL of 18 mm.

Tested on: Aspergillus niger
Experiment: Antimicrobial activity against Aspergillus niger at 25 ug/ml by paper disc method
Assay type: functional
Conditions: read-out: IZ
Procedure, shortened: (§3)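 Paper disc method against A. niger and C. albicans, with compounds at 25, 50 and 100 µg/mL. Amphotericin-B as standard.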
CCOC(=O)c1cnn(-c2nc(-c3ccco3)c(C#N)c(=O)n2C)c1N gave a zone of inhibition at 25 µg/mL of 10.1 mm.

Tested on: Bacillus subtilis
Experiment: Antimicrobial activity against Bacillus subtilis at 25 ug/ml by agar plate diffusion technique
Assay type: functional
Conditions: read-out: IZ
Procedure, shortened: as §2
Compound CCOC(=O)c1cnn(-c2nc(-c3ccco3)c(C#N)c(=O)n2C)c1N has a zone of inhibition at 25 µg/mL of 12.9 mm.

Tested on: Pseudomonas aeruginosa
Experiment: Antimicrobial activity against Pseudomonas aeruginosa at 50 ug/ml by agar plate diffusion technique
Assay type: functional
Conditions: read-out: IZ
Procedure, shortened: as §2
In the case of CCOC(=O)c1cnn(-c2nc(-c3ccco3)c(C#N)c(=O)n2C)c1N, the zone of inhibition at 50 µg/mL is reported as 12.1 mm.

Tested on: Metaphire posthuma
Experiment: Anthelmintic activity against Pheretima posthuma assessed as time taken for parasite death at 0.5% w/v
Assay type: functional
Conditions: not given
Procedure, shortened: as §1
Compound CCOC(=O)c1cnn(-c2nc(-c3ccco3)c(C#N)c(=O)n2C)c1N has a Time of 54.82 min.

Tested on: not listed separately
Experiment: Antioxidant activity assessed as inhibition of lipid peroxidation using egg lecithin liposomes incubated for 1 hr
Assay type: functional
Conditions: not given
Procedure, shortened: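 Egg lecithin (3 mg/mL, phosphate buffer pH 7.4) sonicated 10 min to form liposomes. Sample or ascorbic acid (12.5–100 µg/mL) added. Peroxidation induced with FeCl3 and L-ascorbic acid, 1 h at 37 °C. Stopped with HCl/TCA/TBA/BHA, boiled 15 min, centrifuged, supernatant read at 532 nm. Triplicate. % inhibition vs control. IC50 derived.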
Work on CCOC(=O)c1cnn(-c2nc(-c3ccco3)c(C#N)c(=O)n2C)c1N yielded an IC50 of 116 µg/mL (≈ 327 µM).

Tested on: Staphylococcus aureus
Experiment: Antimicrobial activity against Staphylococcus aureus at 100 ug/ml by agar plate diffusion technique
Assay type: functional
Conditions: read-out: IZ
Procedure, shortened: as §2
CCOC(=O)c1cnn(-c2nc(-c3ccco3)c(C#N)c(=O)n2C)c1N showed a zone of inhibition at 100 µg/mL of 17.7 mm.

Tested on: Metaphire posthuma
Experiment: Anthelmintic activity against Pheretima posthuma assessed as time taken for complete parasite paralysis at 0.5% w/v
Assay type: functional
Conditions: not given
Procedure, shortened: (§4)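 Earthworms (Pheretima posthuma) exposed to test solutions at 0.1, 0.2 and 0.5% w/v; time in minutes to complete paralysis (worms motionless) recorded. Albendazole as standard. Mean of three determinations ± S.D.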
CCOC(=O)c1cnn(-c2nc(-c3ccco3)c(C#N)c(=O)n2C)c1N gave a Time of 45.98 min.

Tested on: Pseudomonas aeruginosa
Experiment: Antimicrobial activity against Pseudomonas aeruginosa at 25 ug/ml by agar plate diffusion technique
Assay type: functional
Conditions: read-out: IZ
Procedure, shortened: as §2
For CCOC(=O)c1cnn(-c2nc(-c3ccco3)c(C#N)c(=O)n2C)c1N, the zone of inhibition at 25 µg/mL was 9.19 mm.

Tested on: Staphylococcus aureus
Experiment: Antimicrobial activity against Staphylococcus aureus at 50 ug/ml by agar plate diffusion technique
Assay type: functional
Conditions: read-out: IZ
Procedure, shortened: as §2
CCOC(=O)c1cnn(-c2nc(-c3ccco3)c(C#N)c(=O)n2C)c1N gave a zone of inhibition at 50 µg/mL of 14.1 mm.

Tested on: Aspergillus niger
Experiment: Antimicrobial activity against Aspergillus niger at 50 ug/ml by paper disc method
Assay type: functional
Conditions: read-out: IZ
Procedure, shortened: as §3
Compound CCOC(=O)c1cnn(-c2nc(-c3ccco3)c(C#N)c(=O)n2C)c1N has a zone of inhibition at 50 µg/mL of 13.1 mm.

Tested on: Candida albicans
Experiment: Antimicrobial activity against Candida albicans at 50 ug/ml by paper disc method
Assay type: functional
Conditions: read-out: IZ
Procedure, shortened: as §3
CCOC(=O)c1cnn(-c2nc(-c3ccco3)c(C#N)c(=O)n2C)c1N showed a zone of inhibition at 50 µg/mL of 12.3 mm.

Tested on: Metaphire posthuma
Experiment: Anthelmintic activity against Pheretima posthuma assessed as time taken for parasite death at 0.2% w/v
Assay type: functional
Conditions: not given
Procedure, shortened: as §1
Compound CCOC(=O)c1cnn(-c2nc(-c3ccco3)c(C#N)c(=O)n2C)c1N has a Time of 55.23 min.

Tested on: Bacillus subtilis
Experiment: Antimicrobial activity against Bacillus subtilis at 100 ug/ml by agar plate diffusion technique
Assay type: functional
Conditions: read-out: IZ
Procedure, shortened: as §2
Work on CCOC(=O)c1cnn(-c2nc(-c3ccco3)c(C#N)c(=O)n2C)c1N yielded a zone of inhibition at 100 µg/mL of 18.3 mm.

Tested on: not listed separately
Experiment: Antioxidant activity assessed as nitric oxide radical scavenging activity after 150 mins
Assay type: functional
Conditions: not given
Procedure, shortened: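 10 mM sodium nitroprusside (4 mL), PBS pH 7.4 (1 mL) and sample or ascorbic acid in DMSO (1 mL, 12.5–100 µg/mL), incubated 150 min at 25 °C. Nitrite detected with sulphanilic acid (5 min) then naphthylethylenediamine (30 min, diffused light). Read at […]. Triplicate. % inhibition = [1 − (Vt/Vc)] × 100. IC50 derived from it.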
CCOC(=O)c1cnn(-c2nc(-c3ccco3)c(C#N)c(=O)n2C)c1N gave an IC50 of 108 µg/mL (≈ 305 µM).

Tested on: Candida albicans
Experiment: Antimicrobial activity against Candida albicans at 25 ug/ml by paper disc method
Assay type: functional
Conditions: read-out: IZ
Procedure, shortened: as §3
CCOC(=O)c1cnn(-c2nc(-c3ccco3)c(C#N)c(=O)n2C)c1N showed a zone of inhibition at 25 µg/mL of 10.9 mm.

Tested on: Aspergillus niger
Experiment: Antimicrobial activity against Aspergillus niger at 100 ug/ml by paper disc method
Assay type: functional
Conditions: read-out: IZ
Procedure, shortened: as §3
In the case of CCOC(=O)c1cnn(-c2nc(-c3ccco3)c(C#N)c(=O)n2C)c1N, the zone of inhibition at 100 µg/mL is reported as 20.4 mm.

Tested on: Metaphire posthuma
Experiment: Anthelmintic activity against Pheretima posthuma assessed as time taken for complete parasite paralysis at 0.2% w/v
Assay type: functional
Conditions: not given
Procedure, shortened: as §4
For CCOC(=O)c1cnn(-c2nc(-c3ccco3)c(C#N)c(=O)n2C)c1N, the Time was 42.22 min.

Tested on: Metaphire posthuma
Experiment: Anthelmintic activity against Pheretima posthuma assessed as time taken for complete parasite paralysis at 0.1% w/v
Assay type: functional
Conditions: not given
Procedure, shortened: as §4
In the case of CCOC(=O)c1cnn(-c2nc(-c3ccco3)c(C#N)c(=O)n2C)c1N, the Time is reported as 47.26 min.

Tested on: not listed separately
Experiment: Antioxidant activity assessed as potassium ferricyanide ion reducing power after 20 mins
Assay type: functional
Conditions: not given
Procedure, shortened: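 Oyaizu method. Samples or ascorbic acid in DMF (12.5–100 µg/mL) mixed with 0.2 M phosphate buffer pH 6.6 and 1% potassium ferricyanide, 20 min at 50 °C. 10% TCA added, centrifuged. Supernatant mixed with water and 0.1% FeCl3, read at 700 nm. % = [(Vt/Vc) − 1] × 100. IC50 derived.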
Compound CCOC(=O)c1cnn(-c2nc(-c3ccco3)c(C#N)c(=O)n2C)c1N has an IC50 of 91 µg/mL (≈ 257 µM).

Tested on: Candida albicans
Experiment: Antimicrobial activity against Candida albicans at 100 ug/ml by paper disc method
Assay type: functional
Conditions: read-out: IZ
Procedure, shortened: as §3
Work on CCOC(=O)c1cnn(-c2nc(-c3ccco3)c(C#N)c(=O)n2C)c1N yielded a zone of inhibition at 100 µg/mL of 18 mm.

Tested on: Escherichia coli
Experiment: Antimicrobial activity against Escherichia coli at 50 ug/ml by agar plate diffusion technique
Assay type: functional
Conditions: read-out: IZ
Procedure, shortened: as §2
CCOC(=O)c1cnn(-c2nc(-c3ccco3)c(C#N)c(=O)n2C)c1N showed a zone of inhibition at 50 µg/mL of 14.2 mm.

Tested on: Escherichia coli
Experiment: Antimicrobial activity against Escherichia coli at 25 ug/ml by agar plate diffusion technique
Assay type: functional
Conditions: read-out: IZ
Procedure, shortened: as §2
For CCOC(=O)c1cnn(-c2nc(-c3ccco3)c(C#N)c(=O)n2C)c1N, the zone of inhibition at 25 µg/mL was 13 mm.

Tested on: Bacillus subtilis
Experiment: Antimicrobial activity against Bacillus subtilis at 50 ug/ml by agar plate diffusion technique
Assay type: functional
Conditions: read-out: IZ
Procedure, shortened: as §2
Work on CCOC(=O)c1cnn(-c2nc(-c3ccco3)c(C#N)c(=O)n2C)c1N yielded a zone of inhibition at 50 µg/mL of 14.1 mm.

Tested on: not listed separately
Experiment: Antiinflammatory activity assessed as inhibition of albumin denaturation at 100 ug/ml by UV-visible spectrophotometry
Assay type: functional
Conditions: not given
Procedure, shortened: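 Compounds dissolved in minimal DMF, diluted in PBS pH 7.4 (final DMF <2.5%). 1 mL test solution (100 µg/mL) plus 1 mL 1% albumin in PBS, 15 min at 27 ± 1 °C, then heated 10 min at 60 ± 1 °C. After cooling, turbidity read at 660 nm. % inhibition = [(Vt/Vc) − 1] × 100 against a no-drug control. Triplicate, averaged. Diclofenac standard.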
With CCOC(=O)c1cnn(-c2nc(-c3ccco3)c(C#N)c(=O)n2C)c1N the inhibition was 42.2%.

Tested on: not listed separately
Experiment: Antioxidant activity assessed as hydrogen peroxide scavenging activity after 10 mins
Assay type: functional
Conditions: not given
Procedure, shortened: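 H2O2 (20 mM) in PBS pH 7.4. 1 mL of sample or ascorbic acid in methanol (12.5–100 µg/mL) added to 2 mL H2O2 solution. A230 read after 10 min. % inhibition = [1 − (Vt/Vc)] × 100. Triplicate, averaged. IC50 derived from % inhibition across concentrations.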
In the case of CCOC(=O)c1cnn(-c2nc(-c3ccco3)c(C#N)c(=O)n2C)c1N, the IC50 is reported as 104 µg/mL (≈ 294 µM).

From ChEMBL document CHEMBL1821590, “Novel dihydropyrimidines and its pyrazole derivatives: synthesis and pharmacological screening” (Eur J Med Chem, 2011)
